Test results as given in ChEMBL document CHEMBL1148634 (J Med Chem, 2006).
Calls of active or inactive are those of the source. The rule behind the calls is not given here.

Legend:
[1] = molecular target: T1, Melatonin receptor type 1B (Homo sapiens, UniProt P49286); experiment: Displacement of 2-[125I]iodomelatonin from human recombinant MT2 receptor expressed in NIH3T3 cells; format: cell-based
T1 sequence (P49286 whole entry): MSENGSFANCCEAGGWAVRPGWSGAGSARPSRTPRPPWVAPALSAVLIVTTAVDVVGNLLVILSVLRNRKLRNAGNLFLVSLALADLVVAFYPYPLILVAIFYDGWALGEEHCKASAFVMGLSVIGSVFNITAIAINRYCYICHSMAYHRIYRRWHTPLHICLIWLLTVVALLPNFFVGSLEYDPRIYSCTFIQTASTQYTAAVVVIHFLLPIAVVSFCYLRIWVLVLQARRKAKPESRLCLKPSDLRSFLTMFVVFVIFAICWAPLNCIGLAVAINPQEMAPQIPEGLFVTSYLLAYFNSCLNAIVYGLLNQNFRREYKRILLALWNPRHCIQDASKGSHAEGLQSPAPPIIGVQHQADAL

[2] = system: Melanophore; experiment: Agonist activity in Xenopus laevis melanophore assessed as potency for pigment aggregation; format: functional, cell-based
Outline: (§1)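 A clonal Xenopus laevis melanophore line was grown in 96-well plates, and medium was switched to 0.7 × L-15 18 h before testing. Initial absorbance at 630 nm was read, analogue was added, and final absorbance was read after 60 min. Response was the fractional change 1 − (Af/Ai).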

[3] = molecular target: T2, Melatonin receptor type 1A (Homo sapiens, UniProt P48039); experiment: Displacement of 2-[125I]iodomelatonin from human recombinant MT1 receptor expressed in NIH3T3 cells; format: cell-based
T2 sequence (P48039 whole entry): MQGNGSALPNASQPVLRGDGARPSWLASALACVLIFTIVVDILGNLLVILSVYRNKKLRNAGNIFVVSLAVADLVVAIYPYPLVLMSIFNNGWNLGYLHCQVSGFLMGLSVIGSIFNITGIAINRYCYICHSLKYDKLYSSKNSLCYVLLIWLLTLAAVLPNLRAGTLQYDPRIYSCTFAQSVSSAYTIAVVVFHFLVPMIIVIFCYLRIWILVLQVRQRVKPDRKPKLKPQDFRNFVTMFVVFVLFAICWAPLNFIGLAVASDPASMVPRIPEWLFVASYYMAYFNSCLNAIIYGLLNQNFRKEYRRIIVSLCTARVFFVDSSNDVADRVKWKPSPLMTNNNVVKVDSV

[4] = system: Melanophore; experiment: Antagonist activity in Xenopus laevis melanophore assessed as potency for pigment aggregation; format: functional, cell-based
Outline: (§2)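 Antagonism of the pigment aggregation response was tested on a clonal Xenopus laevis melanophore line.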

[5] = system: Melanophore; experiment: Agonist activity in Xenopus laevis melanophore assessed as potency for pigment aggregation at 10 uM; format: functional, cell-based; outline: as §1
[6] = molecular target: T3, Melatonin receptor type 1B (Homo sapiens) (UniProt P49286); experiment: Activity at MT2 receptor expressed in NIH3T3 cells assessed as inhibition of forskolin-stimulated cAMP synthesis; format: functional, cell-based; conditions: filed as agonist
T3 sequence (whole entry): T1 sequence (P49286 whole entry)
Outline: (§3)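 NIH 3T3 cells stably expressing cloned human MT1 or MT2 receptors were pretreated with IBMX (25 µM, 10 min), then given forskolin (1 µM, 10 min) with or without test agent. Cyclic AMP was measured in duplicate by radioimmunoassay for each cell sample. Data are mean ± SEM of quadruplicate cell samples.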

[7] = system: Melanophore; experiment: Antagonist activity in Xenopus laevis melanophore assessed as potency for pigment aggregation at 10 uM; format: functional, cell-based; outline: as §2
[8] = molecular target: T2, Melatonin receptor type 1A; experiment: Activity at MT1 receptor expressed in NIH3T3 cells assessed as inhibition of forskolin-stimulated cAMP synthesis; format: functional, cell-based; conditions: filed as agonist; outline: as §3
[9] = system: Melanophore; experiment: Potency for pigment aggregation in Xenopus laevis melanophore at 10 uM relative to melatonin; format: functional
[10] = molecular target: T2, Melatonin receptor type 1A; experiment: Activity at MT1 receptor expressed in NIH3T3 cells assessed as inhibition of […] cAMP synthesis at 10 uM; format: functional, cell-based; conditions: filed as antagonist
Outline: (§4)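 Antagonism was tested in NIH 3T3 cells expressing human MT1. […] Cyclic AMP was measured in duplicate by radioimmunoassay. Data are mean ± SEM of quadruplicate cell samples.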

[11] = molecular target: T2, Melatonin receptor type 1A; experiment: Activity at MT1 receptor expressed in NIH3T3 cells assessed as inhibition of forskolin-stimulated cAMP synthesis at 10 uM; format: functional, cell-based; outline: as §3
[12] = molecular target: T2, Melatonin receptor type 1A; experiment: Activity at MT1 receptor expressed in NIH3T3 cells assessed as inhibition of forskolin-stimulated cAMP synthesis at 1 uM; format: functional, cell-based; outline: as §3
[13] = molecular target: T2, Melatonin receptor type 1A; experiment: Activity at MT1 receptor expressed in NIH3T3 cells assessed as inhibition of […] cAMP synthesis; format: functional, cell-based; conditions: filed as antagonist; outline: as §4
[14] = Xenopus laevis, Melanophore, read-out: EC50

## COc1ccc2c(c1)c(C(C)CNC(C)=O)cn2C (stereo in doubt; 6a) [listing 1 of 2 here]
[1]
  Ki: 0.41 nM
[2]; melanophore, read-out: EC50
  EC50: 1.72 nM

## COc1ccc2c(c1)c(C1(CNC(=O)C3CC3)CCCC1)cn2C
[3]
  Ki: 468 nM
[4]
  IC50: 1180 nM
[5]
  Activity: inactive
[1]
  Ki: 257 nM

## COc1ccc2c(c1)c(C(C)CNC(C)=O)cn2C (single isomer, unassigned; (+)) [listing 1 of 2 here]
[1]
  Ki: 0.5 nM
[2]; melanophore, read-out: EC50
  EC50: 0.98 nM

## CCCC(=O)NCC(C)(C)c1cn(C)c2ccc(OC)cc12
[3]
  Ki: 8.51 nM
[6]
  Activity: Agonist
[7]
  Activity: inactive
[1]
  Ki: 0.74 nM
[8]
  Activity: Agonist
[2]; [14]
  EC50: 1 nM

## CCC(=O)NCC1(c2cn(C)c3ccc(OC)cc23)CCC1
[3]
  Ki: 34 nM
[9]
  Activity: 20%
[4]
  IC50: 826 nM
[1]
  Ki: 4.4 nM
[2]; [14]
  EC50: 980 nM

## CCC(=O)NCC1(c2c[nH]c3ccc(OC)cc23)CCC1
[3]
  Ki: 65.7 nM
[7]
  Activity: inactive
[1]
  Ki: 32 nM
[2]; [14]
  EC50: 0.99 nM

## COc1ccc2[nH]cc(CCNC(C)=O)c2c1 [MELATONIN]
[7]
  Activity: inactive
[2]; [14]
  EC50: 0.063 nM

## COc1ccc2c(c1)c(C(C)(C)CNC(=O)C1CCC1)cn2C
[3]
  Ki: 170 nM
[7]
  Activity: inactive
[1]
  Ki: 33.1 nM
[2]; [14]
  EC50: 57.5 nM

## CCCC(=O)NCC(C)c1cn(C)c2ccc(OC)cc12 (configuration not stated)
[3]
  Ki: 4.27 nM
[7]
  Activity: inactive
[1]
  Ki: 0.47 nM
[2]; [14]
  EC50: 1 nM

## CC(=O)NCC1(c2cn(C)c3ccccc23)CCC1
[3]
  Ki: 2190 nM
[4]
  IC50: 1250 nM
[1]
  Ki: 1260 nM
[2]; melanophore
  EC50: Not Active

## COc1ccc2c(c1)c(C1(CNC(C)=O)CCC1)cn2C
[3]
  Ki: 483 nM
[9]
  Activity: 8%
[4]
  IC50: 637 nM
[1]
  Ki: 72 nM
[2]; [14]
  EC50: 1010 nM

## COc1ccc2[nH]cc(C3(CNC(C)=O)CCC3)c2c1
[3]
  Ki: 8.2 nM
[7]
  Activity: inactive
[1]
  Ki: 3.3 nM
[2]; [14]
  EC50: 1.67 nM

## COc1ccc2[nH]cc(C3(CNC(=O)C4CCC4)CCC3)c2c1
[3]
  Ki: 493 nM
[4]
  IC50: > 10000 nM
[5]
  Activity: inactive
[1]
  Ki: 62.2 nM

## Cn1cc(C2(CNC(=O)C3CC3)CCC2)c2ccccc21
[3]
  Ki: 617 nM
[4]
  IC50: 3440 nM
[1]
  Ki: 1440 nM
[2]; melanophore
  EC50: Not Active

## CCC(=O)NCC(C)c1cn(C)c2ccc(OC)cc12 (configuration not stated)
[3]
  Ki: 4.9 nM
[7]
  Activity: inactive
[1]
  Ki: 1.02 nM
[2]; [14]
  EC50: 3.72 nM

## CCC(=O)NCC1(c2cn(C)c3ccccc23)CCC1
[3]
  Ki: 1510 nM
[4]
  IC50: 1150 nM
[1]
  Ki: 1050 nM
[2]; melanophore
  EC50: Not Active

## COc1ccc2c(c1)c(C1(CNC(C)=O)CCCC1)cn2C
[3]
  Ki: 148 nM
[4]
  IC50: 628 nM
[5]
  Activity: inactive
[1]
  Ki: 66.1 nM

## CCC(=O)NCC(C)(C)c1cn(C)c2ccc(OC)cc12
[3]
  Ki: 6.03 nM
[7]
  Activity: inactive
[1]
  Ki: 1.15 nM
[2]; [14]
  EC50: 1.26 nM

## CCCC(=O)NCC1(c2cn(C)c3ccc(OC)cc23)CCCC1
[3]
  Ki: 589 nM
[10]
  Activity: Antagonist
[4]
  IC50: 1640 nM
[5]
  Activity: inactive
[1]
  Ki: 85.1 nM
[11]
  Activity: inactive

## CCCC(=O)NCC1(c2cn(C)c3ccc(OC)cc23)CC1
[3]
  Ki: 212 nM
[6]
  Activity: Agonist
[7]
  Activity: inactive
[1]
  Ki: 7.5 nM
[8]
  Activity: Agonist
[2]; [14]
  EC50: 1.7 nM

## COc1ccc2[nH]cc(C(C)CNC(C)=O)c2c1 (configuration not stated)
[3]
  Ki: 1.67 nM
[7]
  Activity: inactive
[1]
  Ki: 2.94 nM
[2]; [14]
  EC50: 0.049 nM

## COc1ccc2c(c1)c(C(C)CNC(C)=O)cn2C (stereo in doubt; (-)6a) [listing 1 of 2 here]
[1]
  Ki: 0.27 nM
[2]; melanophore, read-out: EC50
  EC50: 10.8 nM

## CCCC(=O)NCC1(c2cn(C)c3ccc(OC)cc23)CCC1
[12]
  Activity: inactive
[3]
  Ki: 10.6 nM
[9]
  Activity: 92%
[7]
  Activity: inactive
[1]
  Ki: 0.86 nM
[2]; [14]
  EC50: 2 nM
[13]
  Activity: Antagonist

## CCCC(=O)NCC1(c2c[nH]c3ccc(OC)cc23)CCC1
[3]
  Ki: 116 nM
[6]
  Activity: Agonist
[7]
  Activity: inactive
[1]
  Ki: 57.4 nM
[8]
  Activity: Agonist
[2]; [14]
  EC50: 2.56 nM

## COc1ccc2[nH]cc(C3(CNC(=O)C4CC4)CCC3)c2c1
[3]
  Ki: 57.8 nM
[4]
  IC50: 2500 nM
[5]
  Activity: inactive
[1]
  Ki: 28.9 nM

## CCC(=O)NCC1(c2cn(C)c3ccc(OC)cc23)CCCC1
[3]
  Ki: 302 nM
[4]
  IC50: 811 nM
[5]
  Activity: inactive
[1]
  Ki: 102 nM

## CCC(=O)NCC1(c2cn(C)c3ccc(OC)cc23)CC1
[3]
  Ki: 86 nM
[7]
  Activity: inactive
[1]
  Ki: 39 nM
[2]; [14]
  EC50: 6.8 nM

## COc1ccc2c(c1)c(C1(CNC(=O)C3CCC3)CCC1)cn2C
[3]
  Ki: 714 nM
[4]
  IC50: > 10000 nM
[5]
  Activity: inactive
[1]
  Ki: 3770 nM
[2]; melanophore
  EC50: Not Active

## COc1ccc2c(c1)c(C(C)(C)CNC(C)=O)cn2C
[3]
  Ki: 11.5 nM
[7]
  Activity: inactive
[1]
  Ki: 1.29 nM
[2]; [14]
  EC50: 6.31 nM

## COc1ccc2c(c1)c(C1(CNC(=O)C3CCC3)CCCC1)cn2C
[3]
  Ki: 479 nM
[4]
  IC50: 1770 nM
[5]
  Activity: inactive
[1]
  Ki: 407 nM

## COc1ccc2c(c1)c(C1(CNC(C)=O)CC1)cn2C
[3]
  Ki: 176 nM
[7]
  Activity: inactive
[1]
  Ki: 90 nM
[2]; [14]
  EC50: 10.5 nM

## COc1ccc2c(c1)c(C1(CNC(=O)C3CC3)CCC1)cn2C
[3]
  Ki: 307 nM
[4]
  IC50: 2070 nM
[5]
  Activity: inactive
[1]
  Ki: 138 nM

## COc1ccc2c(c1)c(C(C)CNC(C)=O)cn2C (stereo in doubt; (-)6a) [listing 2 of 2 here]
[7]
  Activity: inactive

## COc1ccc2c(c1)c(C(C)CNC(C)=O)cn2C (single isomer, unassigned; (+)) [listing 2 of 2 here]
[7]
  Activity: inactive

## COc1ccc2[nH]cc(C(C)(C)CNC(C)=O)c2c1
[3]
  Ki: 1.12 nM
[6]
  Activity: Agonist
[7]
  Activity: inactive
[1]
  Ki: 2.75 nM
[8]
  Activity: Agonist
[2]; [14]
  EC50: 0.0072 nM

## COc1ccc2c(c1)c(C(C)CNC(C)=O)cn2C (stereo in doubt; 6a) [listing 2 of 2 here]
[7]
  Activity: inactive

## CCCC(=O)NCC1(c2cn(C)c3ccccc23)CCC1
[3]
  Ki: 724 nM
[4]
  IC50: 3030 nM
[1]
  Ki: 1740 nM
[2]; melanophore
  EC50: Not Active
